According to ChEMBL document CHEMBL3997782, “Methoxylated 2'-hydroxychalcones as antiparasitic hit compounds” (Eur J Med Chem, 2017):
pEC50, pIC50: −log10 of the molar value. ≈ marks a conversion by molar mass, not a printed value.

Columns and labels:
[1] = system: Trypanosoma brucei brucei; experiment: Anti-parasitic activity against bloodstream form of Trypanosoma brucei brucei Lister 427 after 72 hrs by resazurin-based assay; assay type: functional; conditions: Lister 427, 72 h
How it was run: (§1)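 Bloodstream-form T. brucei, modified resazurin-based viability assay. EC50 is the arithmetic mean of at least two independent determinations, each run in triplicate.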

[2] = system: Trypanosoma brucei brucei; experiment: Anti-parasitic activity against bloodstream form of Trypanosoma brucei brucei Lister 427 at 10 uM after 72 hrs by resazurin-based assay relative to control; assay type: functional; conditions: Lister 427, 72 h; how it was run: as §1
[3] = system: Trypanosoma cruzi; experiment: Anti-parasitic activity against Trypanosoma cruzi Y promastigotes infected in HG39 cells at 10 uM by qPCR analysis relative to control; assay type: functional, cell-based; conditions: in the assay text read “trypomastigotes” for “promastigotes”
How it was run: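 Confluent HG39 cells (3 x 10^6 per well) infected at a 1:1 ratio with blood-derived T. cruzi Y strain trypomastigotes. Growth inhibition was read as parasite gDNA by TaqMan probe-based quantitative real-time PCR.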

[4] = Cytotoxicity against human […] cells assessed as cell growth by Cell titer-Glo assay; assay type: cell-based; conditions: WI-38 cells
How it was run: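 A549 and WI-38 cells grown in DMEM with 10% v/v FCS, streptomycin 100 µg/ml and penicillin G 100 U/ml. Cell number read as cellular ATP by CellTiter-Glo luminescence. Growth 60–100% scored non-cytotoxic, 0–60% cytostatic, below 0 cytotoxic.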

[5] = Mitochondrial toxicity in human 786-O cells by mitotracker red chloromethyl-Xrosamine staining based-uptake method; assay type: cell-based, 786-0
How it was run: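 786-O renal carcinoma cells kept in RPMI-1640 with 2 mM glutamine, 10% v/v FCS, streptomycin 100 µg/ml and penicillin G 100 U/ml. Mitochondrial toxicity monitored by MitoTracker Red CMXRos uptake with high-content imaging.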

[6] = target: Aurora kinase B (Homo sapiens, UniProt Q96GD4); experiment: Inhibition of N-terminal-GST-tagged recombinant full length human Aurora B expressed in baculovirus infected Sf9 cells at 10 uM using native Swine Myelin Basic Protein as substrate measured after 60 mins by ADP-Glo assay relative to control; conditions: probe native Swine Myelin Basic Protein
Aurora kinase B, sequence (Q96GD4 whole entry): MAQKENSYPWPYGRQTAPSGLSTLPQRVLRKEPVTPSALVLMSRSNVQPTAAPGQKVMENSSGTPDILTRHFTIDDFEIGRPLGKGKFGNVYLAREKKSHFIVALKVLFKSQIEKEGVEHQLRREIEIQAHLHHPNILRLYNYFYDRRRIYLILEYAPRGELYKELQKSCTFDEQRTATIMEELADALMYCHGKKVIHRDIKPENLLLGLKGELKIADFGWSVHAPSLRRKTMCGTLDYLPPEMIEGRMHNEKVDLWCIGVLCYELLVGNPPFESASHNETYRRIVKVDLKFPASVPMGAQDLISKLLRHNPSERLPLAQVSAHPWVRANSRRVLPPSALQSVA
How it was run: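 Aurora B kinase activity measured by ADP-Glo, which detects ADP formed through a coupled luciferase luminescence read-out.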

[7] = target: Cytochrome P450 2C19 (Homo sapiens, UniProt P33261); experiment: Inhibition of human CYP2C19 expressed in baculovirus-infected insect cells using Luciferin-H EGE as substrate in presence of NADPH by P450-Glo luminescence assay; assay type: ADME
Cytochrome P450 2C19, sequence (P33261 whole entry): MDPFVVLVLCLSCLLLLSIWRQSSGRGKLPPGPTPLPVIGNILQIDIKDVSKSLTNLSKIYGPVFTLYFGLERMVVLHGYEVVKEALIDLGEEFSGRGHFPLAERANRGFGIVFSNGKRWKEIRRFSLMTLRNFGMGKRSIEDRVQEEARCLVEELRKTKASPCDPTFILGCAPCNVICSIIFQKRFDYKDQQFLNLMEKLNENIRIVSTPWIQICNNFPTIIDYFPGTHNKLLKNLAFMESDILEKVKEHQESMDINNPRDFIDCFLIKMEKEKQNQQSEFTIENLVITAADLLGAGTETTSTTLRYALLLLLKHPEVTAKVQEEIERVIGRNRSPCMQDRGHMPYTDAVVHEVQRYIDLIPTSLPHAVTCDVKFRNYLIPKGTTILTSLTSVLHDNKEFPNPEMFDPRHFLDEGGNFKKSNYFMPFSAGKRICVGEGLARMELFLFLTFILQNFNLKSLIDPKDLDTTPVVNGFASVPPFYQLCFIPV
How it was run: (§2)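 CYP enzymes as microsomal preparations from baculovirus-infected insect cells, run on the P450-Glo luminogenic substrate platform. A fall in light output indicates inhibition.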

[8] = target: CYP2D6 (Homo sapiens, UniProt P10635); experiment: Inhibition of human CYP2D6 expressed in baculovirus-infected insect cells at 10 uM using Luciferin-ME EGE as substrate in presence of NADPH by P450-Glo luminescence assay relative to control; assay type: ADME; conditions: probe Luciferin-ME EGE; how it was run: as §2
CYP2D6, sequence (P10635 whole entry): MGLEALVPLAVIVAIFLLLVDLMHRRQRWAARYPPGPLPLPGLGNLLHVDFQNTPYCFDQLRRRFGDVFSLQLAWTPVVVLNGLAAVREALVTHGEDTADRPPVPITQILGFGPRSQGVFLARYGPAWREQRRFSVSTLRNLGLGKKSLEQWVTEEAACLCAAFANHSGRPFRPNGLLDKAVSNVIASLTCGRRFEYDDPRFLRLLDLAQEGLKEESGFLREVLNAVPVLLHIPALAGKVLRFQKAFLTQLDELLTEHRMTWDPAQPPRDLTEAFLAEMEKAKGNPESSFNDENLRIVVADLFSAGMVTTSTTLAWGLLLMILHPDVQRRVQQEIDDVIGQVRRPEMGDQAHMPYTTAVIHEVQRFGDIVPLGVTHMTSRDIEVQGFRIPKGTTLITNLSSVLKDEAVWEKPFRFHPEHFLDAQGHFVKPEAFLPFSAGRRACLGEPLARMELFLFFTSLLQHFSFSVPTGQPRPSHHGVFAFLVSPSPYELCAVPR

[9] = target: Cytochrome P450 2D6 (Homo sapiens, UniProt P10635); experiment: Inhibition of human CYP2D6 expressed in baculovirus-infected insect cells using Luciferin-ME EGE as substrate in presence of NADPH by P450-Glo luminescence assay; assay type: ADME; how it was run: as §2
Cytochrome P450 2D6, sequence (P10635 whole entry): as above

[10] = Solubility of the compound in water measured after 18 hrs by UV-vis spectroscopic method; assay type: physicochemical
How it was run: (§3)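 Saturated suspensions prepared at 100 µM in water, 100 µM in PBS, 200 µM in PBS + 10% DMSO and 10 mM in PBS + 50% DMSO. Held 18 h at 25°C, passed through a 0.2 µm filter, then quantified by UV-Vis absorbance at 312 nm using the calculated extinction coefficient.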

[11] = Solubility of the compound in phosphate buffered saline with 10% DMSO measured after 18 hrs by UV-vis spectroscopic method; assay type: physicochemical; how it was run: as §3
[12] = Solubility of the compound in phosphate buffered saline with 50% DMSO measured after 18 hrs by UV-vis spectroscopic method; assay type: physicochemical; how it was run: as §3
[13] = Half-life in BALB/c mouse at 1 mg/kg, iv by LC-MS method; assay type: ADME, organism-based; conditions: in vivo
How it was run: (§4)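 BALB/c mice dosed either free (8% DMSO; 1 mg/kg IV or 20 mg/kg oral), or 20 mg/kg oral in 50% w/v hydroxypropyl-β-cyclodextrin, or 20 mg/kg oral in 25% cyclodextrins plus 50% PEG 400. Serial submandibular blood samples stored at -20°C. Plasma measured by isocratic LC-MS (acetonitrile:water 80:20, 0.2 ml/min), quantifier transition m/z 315.0>161.0.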

[14] = Drug uptake in BALB/c mouse plasma at 1 mg/kg, iv measured after 45 mins by LC-MS method; assay type: ADME, organism-based; how it was run: as §4
[15] = Drug uptake in BALB/c mouse plasma at 20 mg/kg, po as cyclodextrin/PEG400 formulation measured after 0.25 hrs by LC-MS method; assay type: ADME, organism-based; how it was run: as §4
[16] = Drug uptake in BALB/c mouse plasma at 20 mg/kg, po as cyclodextrin/PEG400 formulation measured after 0.75 hrs by LC-MS method; assay type: ADME, organism-based; how it was run: as §4
[17] = Drug uptake in BALB/c mouse plasma at 20 mg/kg, po as cyclodextrin/PEG400 formulation measured after 1 hr by LC-MS method; assay type: ADME, organism-based; how it was run: as §4
[18] = Drug uptake in BALB/c mouse plasma at 20 mg/kg, po as cyclodextrin/PEG400 formulation measured after 3 hrs by LC-MS method; assay type: ADME, organism-based; how it was run: as §4
[19] = Drug uptake in BALB/c mouse plasma at 20 mg/kg, po measured after 0.25 hrs by LC-MS method; assay type: ADME, organism-based; how it was run: as §4
[20] = Drug uptake in BALB/c mouse plasma at 20 mg/kg, po measured after 0.5 hrs by LC-MS method; assay type: ADME, organism-based; how it was run: as §4
[21] = Drug uptake in BALB/c mouse plasma at 20 mg/kg, po as 50% cyclodextrin formulation measured after 0.25 hrs by LC-MS method; assay type: ADME, organism-based; how it was run: as §4
[22] = Drug uptake in BALB/c mouse plasma at 20 mg/kg, po as 50% cyclodextrin formulation measured after 3 hrs by LC-MS method; assay type: ADME, organism-based; how it was run: as §4
[23] = Drug uptake in BALB/c mouse plasma at 20 mg/kg, po as 50% cyclodextrin formulation measured after 24 hrs by LC-MS method; assay type: ADME, organism-based; how it was run: as §4

## COc1cccc(/C=C/C(=O)c2cc(OC)c(OC)cc2O)c1
[1]
  pEC50: 5.38
[2]
  inhibition at 10 µM: 100%
[3]
  inhibition at 10 µM: 46%
[4]
  GI50: 10.8 µM
[5]
  pIC50: 4.84
[6]
  inhibition at 1 h, 10 µM: -6.8%
[7]
  pIC50: 5.11
[8]
  inhibition at 10 µM: 58.8%
[9]
  pIC50: 5.17
[10]
  solubility at 18 h: 0.91 µM (≈ 0.286 µg/mL)
[11]
  solubility at 18 h: 11.4 µM (≈ 3.59 µg/mL)
[12]
  solubility at 18 h: 600 µM (≈ 189 µg/mL)
[13]
  half-life: 1.04 h
[14]
  concentration at 0.75 h: 23 nM
[15]
  concentration at 0.25 h: 48 nM
[16]
  concentration at 0.75 h: 11 nM
[17]
  concentration at 1 h: 18 nM
[18]
  concentration at 3 h: 6 nM
[19]
  concentration at 0.25 h: 270 nM
[20]
  concentration at 0.5 h: 49 nM
[21]
  concentration at 0.25 h: 1100 nM
[22]
  concentration at 3 h: 10 nM
[23]
  concentration at 24 h: 5 nM
